Measured values as given in ChEMBL document CHEMBL1240433, “Design, synthesis, and antitubercular evaluation of novel series of 3-benzofuran-5-aryl-1-pyrazolyl-pyridylmethanone and 3-benzofuran-5-aryl-1-pyrazolylcarbonyl-4-oxo-naphthyridin analogs” (Eur J Med Chem, 2010).
In brackets after ≈: the same amount, converted by molar mass.

Test system: Mycobacterium tuberculosis
Test: Antitubercular activity against multidrug-resistant Mycobacterium tuberculosis H37Rv after 6 weeks
Format: functional
In short: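 Lowenstein-Jensen slope assay. DMSO stocks of 250 and 10 µg/mL were each mixed 0.8 mL into 7.2 mL L.J. medium, then inspissated at 75-80 °C for 3 days. A loopful of culture was dispersed with glass beads in sterile water by vortexing for 2 min and streaked onto the slopes. DMSO-only and drug-free media served as controls. Bacterial counts were read after 6 weeks at 37 °C.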

First: CCn1cc(C(=O)N2N=C(c3cc4ccccc4o3)CC2c2ccccc2[N+](=O)[O-])c(=O)c2ccc(C)nc21 (stereo not given)
Second: CCn1cc(C(=O)N2N=C(c3cc4ccccc4o3)CC2c2ccccc2Cl)c(=O)c2ccc(C)nc21 (stereo not given)
The MIC of the first is 2.3-fold lower: 3.6 µg/mL (≈ 6.9 µM) for the first, 8.4 µg/mL (≈ 16.4 µM) for the second.

`O=C(c1ccncc1)N1N=C(c2cc3ccccc3o2)CC1c1cccc([N+](=O)[O-])c1` (stereo not given) and `O=C(c1ccncc1)N1N=C(c2cc3ccccc3o2)CC1c1ccccc1[N+](=O)[O-]` (stereo not given) are within 1.5-fold of each other in MIC: 6.9 µg/mL (≈ 16.7 µM) for the first, 7.5 µg/mL (≈ 18.2 µM) for the second.

`CCn1cc(C(=O)N2N=C(c3cc4ccccc4o3)CC2c2ccc(OC)cc2O)c(=O)c2ccc(C)nc21` (stereo not given) and `CCn1cc(C(=O)N2N=C(c3cc4ccccc4o3)CC2c2ccccc2O)c(=O)c2ccc(C)nc21` (stereo not given) are within 1.5-fold of each other in MIC: 5.4 µg/mL (≈ 10.3 µM) for the first, 6.4 µg/mL (≈ 13 µM) for the second.

First: CCn1cc(C(=O)N2N=C(c3cc4ccccc4o3)CC2c2ccccc2)c(=O)c2ccc(C)nc21 (stereo not given)
Second: CCn1cc(C(=O)N2N=C(c3cc4ccccc4o3)CC2c2ccc(Cl)cc2)c(=O)c2ccc(C)nc21 (stereo not given)
The MIC of the first is 1.7-fold higher: 10.8 µg/mL (≈ 22.7 µM) for the first, 6.3 µg/mL (≈ 12.3 µM) for the second.

Going from `O=C(c1ccncc1)N1N=C(c2cc3ccccc3o2)CC1c1ccccc1` (stereo not given) to `O=C(c1ccncc1)N1N=C(c2cc3ccccc3o2)CC1c1ccccc1O` (stereo not given), the MIC falls from 9.5 µg/mL (≈ 25.9 µM) to 6.2 µg/mL (≈ 16.2 µM) (1.5-fold).

`O=C(c1ccncc1)N1N=C(c2cc3ccccc3o2)CC1/C=C/c1ccccc1` (stereo not given) and `O=C(c1ccncc1)N1N=C(c2cc3ccccc3o2)CC1c1ccccc1Cl` (stereo not given) are within 1.5-fold of each other in MIC: 7.5 µg/mL (≈ 19.1 µM) for the first, 9.5 µg/mL (≈ 23.6 µM) for the second.

Going from `COc1ccccc1C1CC(c2cc3ccccc3o2)=NN1C(=O)c1ccncc1` (stereo not given) to `O=C(O)c1ccccc1C1CC(c2cc3ccccc3o2)=NN1C(=O)c1ccncc1` (stereo not given), the MIC falls from 5.7 µg/mL (≈ 14.3 µM) to 3.2 µg/mL (≈ 7.78 µM) (1.8-fold).

`CCn1cc(C(=O)N2N=C(c3cc4ccccc4o3)CC2c2ccccc2C(=O)O)c(=O)c2ccc(C)nc21` (stereo not given) and `CCn1cc(C(=O)N2N=C(c3cc4ccccc4o3)CC2c2ccccc2OC)c(=O)c2ccc(C)nc21` (stereo not given) are within 1.5-fold of each other in MIC: 7.8 µg/mL (≈ 15 µM) for the first, 8.5 µg/mL (≈ 16.8 µM) for the second.

Going from `CCn1cc(C(=O)N2N=C(c3cc4ccccc4o3)CC2c2ccc(N(C)C)cc2)c(=O)c2ccc(C)nc21` (stereo not given) to `CCn1cc(C(=O)N2N=C(c3cc4ccccc4o3)CC2c2ccc(O)cc2)c(=O)c2ccc(C)nc21` (stereo not given), the MIC falls from 10.6 µg/mL (≈ 20.4 µM) to 3.8 µg/mL (≈ 7.72 µM) (2.8-fold).

`O=C(c1ccncc1)N1N=C(c2cc3ccccc3o2)CC1c1ccco1` (stereo not given) and `O=C(c1ccncc1)N1N=C(c2cc3ccccc3o2)CC1c1ccc(Cl)cc1` (stereo not given) are within 1.5-fold of each other in MIC: 10.4 µg/mL (≈ 29.1 µM) for the first, 10.6 µg/mL (≈ 26.4 µM) for the second.

Going from `CN(C)c1ccc(C2CC(c3cc4ccccc4o3)=NN2C(=O)c2ccncc2)cc1` (stereo not given) to `O=C(c1ccncc1)N1N=C(c2cc3ccccc3o2)CC1c1ccc(O)cc1` (stereo not given), the MIC falls from 11.5 µg/mL (≈ 28 µM) to 6.2 µg/mL (≈ 16.2 µM) (1.9-fold).

Compared with `CO[C@H]1/C=C/O[C@@]2(C)Oc3c(C)c(O)c4c(O)c(c(/C=N/N5CCN(C)CC5)c(O)c4c3C2=O)NC(=O)/C(C)=C\C=C\[C@H](C)[C@H](O)[C@@H](C)[C@@H](O)[C@@H](C)[C@H](OC(C)=O)[C@@H]1C` [RIFAMPIN], `CCn1cc(C(=O)N2N=C(c3cc4ccccc4o3)CC2c2ccc(OC)cc2)c(=O)c2ccc(C)nc21` (stereo not given) is 2-fold higher in MIC: 4.2 µg/mL (≈ 5.1 µM) for the first, 8.5 µg/mL (≈ 16.8 µM) for the second.

`CCn1cc(C(=O)N2N=C(c3cc4ccccc4o3)CC2/C=C/c2ccccc2)c(=O)c2ccc(C)nc21` (stereo not given) and `CCn1cc(C(=O)N2N=C(c3cc4ccccc4o3)CC2c2ccco2)c(=O)c2ccc(C)nc21` (stereo not given) are within 1.5-fold of each other in MIC: 7.4 µg/mL (≈ 14.7 µM) for the first, 8.5 µg/mL (≈ 18.2 µM) for the second.

`COc1ccc(C2CC(c3cc4ccccc4o3)=NN2C(=O)c2ccncc2)c(O)c1` (stereo not given) and `COc1ccc(C2CC(c3cc4ccccc4o3)=NN2C(=O)c2ccncc2)cc1` (stereo not given) are within 1.5-fold of each other in MIC: 4.5 µg/mL (≈ 10.9 µM) for the first, 5.5 µg/mL (≈ 13.8 µM) for the second.

Going from `NNC(=O)c1ccncc1` [ISONIAZID] to `CCn1cc(C(=O)N2N=C(c3cc4ccccc4o3)CC2c2cccc([N+](=O)[O-])c2)c(=O)c2ccc(C)nc21` (stereo not given), the MIC falls from 8.5 µg/mL (≈ 62 µM) to 3.7 µg/mL (≈ 7.09 µM) (2.3-fold).
